# Results taken from ChEMBL document CHEMBL1131110, “Deoxyadenosine bisphosphate derivatives as potent antagonists at P2Y1 receptors” (J Med Chem, 1998).
# Active and inactive are the calls of the source. The rule behind the calls is not given here.
# Legend:
# P2Y purinoceptor 1 [1] = target: T1, P2Y purinoceptor 1 (Meleagris gallopavo, UniProt P49652); experiment: Antagonist activity at P2Y1 receptor measured as capacity to inhibit 50% of phospholipase C stimulation elicited by 10 nM 2-MeSATP; assay type: functional
# T1 sequence (P49652 whole entry): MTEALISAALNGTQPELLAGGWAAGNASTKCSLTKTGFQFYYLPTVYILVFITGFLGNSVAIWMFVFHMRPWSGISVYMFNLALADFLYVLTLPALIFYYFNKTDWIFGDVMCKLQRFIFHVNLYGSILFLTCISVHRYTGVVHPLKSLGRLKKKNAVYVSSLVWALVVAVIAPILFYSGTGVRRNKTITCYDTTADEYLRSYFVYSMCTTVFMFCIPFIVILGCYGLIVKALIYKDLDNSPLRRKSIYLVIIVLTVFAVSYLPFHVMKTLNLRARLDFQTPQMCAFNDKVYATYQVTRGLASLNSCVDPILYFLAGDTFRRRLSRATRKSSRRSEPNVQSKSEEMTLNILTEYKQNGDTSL
# Summary of the method: (§1)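 Ghosts are incubated 5 min at 30 °C with 10 nM 2-MeSATP plus graded analogue concentrations. [3H]inositol phosphates are separated by anion exchange. Maximal inhibition is 100 minus residual stimulation at the top concentration. Each curve was run at least 3 times in duplicate or triplicate.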
# [2] = target: P2Y purinoceptor 1 (Meleagris gallopavo) (UniProt P49652); experiment: Agonist activity at P2Y1 receptor measured as capacity to stimulate phospholipase C in turkey erythrocyte membranes; assay type: functional, cell membranes
# P2Y purinoceptor 1 (Meleagris gallopavo), sequence (P49652 whole entry): as above
# Summary of the method: (§2)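 Turkey erythrocytes labelled with 2-[3H]myo-inositol in inositol-free DMEM for 18–24 h at 37 °C, 5% CO2. Ghosts made by hypotonic lysis. Labelled ghosts (~175 μg protein) incubated 5 min at 30 °C with 1 μM GTPγS and test nucleotide at pH 7.0 (HEPES, KCl, CaCl2, MgSO4, EGTA). Total [3H]inositol phosphates measured by anion-exchange chromatography. EC50 from four-parameter logistic fit. Efficacy is relative to a maximal 2-MeSATP response in the same experiment.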
# P2Y purinoceptor 1 [3] = target: T1, P2Y purinoceptor 1; experiment: Agonist activity at P2Y1 receptor measured as capacity to stimulate 50% phospholipase C in turkey erythrocyte membranes; assay type: functional, cell membranes; summary of the method: as §2
# [4] = target: P2Y purinoceptor 1 (Meleagris gallopavo) (UniProt P49652); experiment: Antagonist activity at P2Y1 receptor measured as capacity to inhibit phospholipase C stimulation elicited by 10 nM 2-MeSATP; assay type: functional
# Summary of the method: as §1, with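 “The PLC assay uses [3H]inositol-labelled turkey erythrocyte ghosts (~175 μg protein) in HEPES buffer, pH 7.0, with 1 μM GTPγS. Ghosts” for “Ghosts”, “exchange. IC50 is the concentration inhibiting 50% of the 2-MeSATP response.” for “exchange.”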
# [5] = target: P2Y purinoceptor 1 (Meleagris gallopavo) (UniProt P49652); experiment: Agonist activity at P2Y1 receptor measured as capacity to stimulate phospholipase C in turkey erythrocyte membranes; NE=No effect; assay type: functional, cell membranes; summary of the method: as §2
# [6] = target: P2Y purinoceptor 1 (Meleagris gallopavo) (UniProt P49652); experiment: Antagonist activity at P2Y1 receptor measured as capacity to inhibit phospholipase C stimulation elicited by 10 nM 2-MeSATP; Small inhibition at 30-100 uM; assay type: functional; conditions: filed as antagonist
# Summary of the method: as §1, with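 “The PLC assay uses [3H]inositol-labelled turkey erythrocyte ghosts (~175 μg protein) in HEPES buffer, pH 7.0, with 1 μM GTPγS. Ghosts” for “Ghosts”, “exchange. IC50 is the concentration inhibiting 50% of the 2-MeSATP response.” for “exchange.”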
# [7] = target: P2Y purinoceptor 1 (Meleagris gallopavo) (UniProt P49652); experiment: Antagonist activity at P2Y1 receptor measured as capacity to inhibit phospholipase C stimulation elicited by 10 nM 2-MeSATP; NE=No effect; assay type: functional
# Summary of the method: as §1, with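 “The PLC assay uses [3H]inositol-labelled turkey erythrocyte ghosts (~175 μg protein) in HEPES buffer, pH 7.0, with 1 μM GTPγS. Ghosts” for “Ghosts”, “exchange. IC50 is the concentration inhibiting 50% of the 2-MeSATP response.” for “exchange.”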
# [8] = target: P2Y purinoceptor 1 (Meleagris gallopavo) (UniProt P49652); experiment: Agonist activity at P2Y1 receptor measured as capacity to stimulate phospholipase C in turkey erythrocyte membranes; No effect or small inhibition; assay type: functional, cell membranes; summary of the method: as §2
# [9] = target: P2Y purinoceptor 1 (Meleagris gallopavo) (UniProt P49652); experiment: Antagonist activity at P2Y1 receptor measured as capacity to inhibit phospholipase C stimulation elicited by 10 nM 2-MeSATP; No effect or small inhibition; assay type: functional
# Summary of the method: as §1, with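 “The PLC assay uses [3H]inositol-labelled turkey erythrocyte ghosts (~175 μg protein) in HEPES buffer, pH 7.0, with 1 μM GTPγS. Ghosts” for “Ghosts”, “exchange. IC50 is the concentration inhibiting 50% of the 2-MeSATP response.” for “exchange.”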
Structure (SMILES),IC50 (P2Y purinoceptor 1 [1]) [µM],Max increase [2] [%],EC50 (P2Y purinoceptor 1 [3]) [µM],Max inhibition [4] [%],Max increase [5],further results
Nc1ncnc2c1ncn2[C@@H]1O[C@H](COP(=O)(O)O)[C@@H](O)[C@H]1OP(=O)(O)O,8.46,25,1.37,75,–,–
CSc1ncnc2c1ncn2[C@H]1C[C@H](OP(=O)(O)O)[C@@H](COP(=O)(O)O)O1,29.1,–,–,78,inactive,–
Nc1ncnc2c1ncn2[C@H]1C[C@H](OP(=O)(O)O)[C@@H](COP(=O)(O)O)O1,5.76,12,6.26,87,–,–
C[n+]1cnc2c(ncn2[C@H]2C[C@H](OP(=O)(O)O)[C@@H](COP(=O)(O)O)O2)c1N,54.9,–,–,100,inactive,–
CCCNc1ncnc2c1ncn2[C@H]1C[C@H](OP(=O)(O)O)[C@@H](COP(=O)(O)O)O1,–,–,–,–,inactive,Max inhibition [6]: Partial antagonist
O=P(O)(O)OC[C@H]1O[C@@H](n2cnc3c2ncn2ccnc32)C[C@@H]1OP(=O)(O)O,–,–,–,–,inactive,Max inhibition [7]: inactive
Nc1ncnc2c1ncn2C1OC(CCl)CC1OP(=O)(O)O (stereo not given),–,–,–,–,inactive,Max inhibition [7]: inactive
O=C(Nc1ncnc2c1ncn2[C@H]1C[C@H](OP(=O)(O)O)[C@@H](COP(=O)(O)O)O1)c1ccccc1,–,–,–,–,inactive,Max inhibition [7]: inactive
CO[C@@H]1[C@H](OP(=O)(O)O)[C@@H](COP(=O)(O)O)O[C@H]1n1cnc2c(N)ncnc21,12.4,35,12.9,65,–,–
Nc1ncnc2c1ncn2C1OC(COP(=O)(O)O)CC1OP(=O)(O)O (stereo not given),11,16,8.33,81,–,–
NCCCCCCNc1ncnc2c1ncn2[C@@H]1O[C@H](COP(=O)(O)O)[C@@H](O)[C@H]1OP(=O)(O)O,–,–,–,–,inactive,Max inhibition [7]: inactive
Nc1ncnc2c1nc(Br)n2[C@H]1C[C@H](OP(=O)(O)O)[C@@H](COP(=O)(O)O)O1,36.7,–,–,100,inactive,–
CNc1ncnc2c1ncn2C1OC(COP(=O)(O)O)CC1OP(=O)(O)O (stereo not given),0.324,13,–,90,–,–
CN(C)c1ncnc2c1ncn2[C@H]1C[C@H](OP(=O)(O)O)[C@@H](COP(=O)(O)O)O1,46.7,–,–,70,inactive,–
Nc1ncnc2c1ncn2[C@@H]1O[C@H](COP(=O)(O)O)[C@H]2O[P@](=O)(O)O[C@H]21,12.7,–,40.9,–,–,–
CSc1nc(N)c2ncn([C@H]3C[C@H](OP(=O)(O)O)[C@@H](COP(=O)(O)O)O3)c2n1,2.11,22,0.55,77,–,–
CC(C)(COP(=O)(O)OP(=O)(O)OC[C@H]1O[C@@H](n2cnc3c(N)ncnc32)[C@H](OP(=O)(O)O)[C@@H]1O)C(O)C(=O)NCCC(=O)NCCS (stereo not given in full),73,43,> 100,72,–,–
Nc1nc(Cl)nc2c1ncn2[C@H]1C[C@H](OP(=O)(O)O)[C@@H](COP(=O)(O)O)O1,2.01,19,0.651,80,–,–
Nc1ncnc2c1ncn2[C@@H]1O[C@H](COP(=O)(O)O)[C@H]2OP(=O)(O)O[C@H]21,–,43,–,73,–,–
Nc1ncnc2c1ncn2[C@@H]1O[C@H](COP(=O)(O)O)[C@@H](OP(=O)(O)O)[C@H]1O,4.19,21,1.28,77,–,–
CCNc1ncnc2c1ncn2[C@H]1C[C@H](OP(=O)(O)O)[C@@H](COP(=O)(O)O)O1,1.08,–,–,100,inactive,–
Nc1ncnc2c1ncn2C1O[C@H](COP(=O)(O)OP(=O)(O)OC2O[C@H](CO)[C@@H](O)[C@H]2O)[C@@H](O)[C@H]1OP(=O)(O)O (stereo not given in full),> 100,50,> 100,50,–,–
O=P(O)(O)OC[C@H]1O[C@@H](n2cnc3c(Cl)ncnc32)C[C@@H]1OP(=O)(O)O,–,–,–,–,–,Max increase [8]: inactive; Max inhibition [9]: inactive
Nc1ncnc2c1ncn2[C@H]1C[C@H](OP(O)(O)=S)[C@@H](COP(O)(O)=S)O1,88,9,–,91,–,–
O=c1[nH]cnc2c1ncn2[C@H]1C[C@H](OP(=O)(O)O)[C@@H](COP(=O)(O)O)O1,–,–,–,–,inactive,Max inhibition [6]: Partial antagonist
